Measurements reported in ChEMBL document CHEMBL4011636, “Utilization of an Active Site Mutant Receptor for the Identification of Potent and Selective Atypical 5-HT2C Receptor Agonists” (J Med Chem, 2017).

Columns and labels:
[1] = target: 5-hydroxytryptamine receptor 2B (Homo sapiens, UniProt P41595); experiment: Agonist activity at recombinant human 5-HT2B receptor expressed in HEK293E cells assessed as induction of intracellular Ca2+ levels after 90 secs by Fluo-4-dye based FLIPR assay; type: cell-based, HEK293
Method in brief: (§1)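 HEK293E cells stably expressing human receptor (VNV isoform for 5-HT2C; ~400−795 fmol/mg protein), grown in DMEM with 10% dialyzed FBS and G418. Cells plated at 20 000/well in serum-free DMEM overnight at 37 °C, then loaded 1 h at room temperature with 5 μM Fluo-4 in HBSS/25 mM HEPES. Eleven compound concentrations added on FLIPR, Ca2+ signal read for 90 s. EC50 from a four-parameter logistic fit, at least triplicate.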

[2] = target: 5-hydroxytryptamine receptor 2A (Homo sapiens, UniProt P28223); experiment: Agonist activity at recombinant human 5-HT2A receptor expressed in HEK293E cells assessed as induction of intracellular Ca2+ levels after 90 secs by Fluo-4-dye based FLIPR assay; type: cell-based, HEK293; method in brief: as §1
[3] = target: T1, 5-hydroxytryptamine receptor 2C (Homo sapiens) (UniProt P28335); experiment: Intrinsic activity at recombinant human 5-HT2C receptor expressed in HEK293E cells assessed as induction of intracellular Ca2+ levels after 90 secs by Fluo-4-dye based FLIPR assay relative to serotonin; type: functional, cell-based; details: HEK293
T1 sequence (whole entry): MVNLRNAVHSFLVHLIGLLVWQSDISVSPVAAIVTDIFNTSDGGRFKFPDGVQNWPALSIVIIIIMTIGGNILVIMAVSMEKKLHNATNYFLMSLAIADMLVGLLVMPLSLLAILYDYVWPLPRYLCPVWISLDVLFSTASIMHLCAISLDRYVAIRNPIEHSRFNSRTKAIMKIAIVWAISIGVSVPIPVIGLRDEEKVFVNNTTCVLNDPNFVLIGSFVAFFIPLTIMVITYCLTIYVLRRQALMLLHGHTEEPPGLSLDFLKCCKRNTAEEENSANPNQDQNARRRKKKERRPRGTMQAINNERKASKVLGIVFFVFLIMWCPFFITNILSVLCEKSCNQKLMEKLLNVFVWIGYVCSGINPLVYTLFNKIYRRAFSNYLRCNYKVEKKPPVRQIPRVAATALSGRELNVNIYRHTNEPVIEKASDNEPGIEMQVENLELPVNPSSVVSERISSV
Method in brief: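 FLIPR Fluo-4 Ca2+ assay in HEK293E cells stably expressing the human receptor (VNV isoform for 5-HT2C), eleven-point concentration series, 90 s read. Response normalized to 3 μM serotonin on the same plate (defined as IA = 1). Intrinsic activity taken from a four-parameter logistic fit.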

[4] = target: T2, 5-hydroxytryptamine receptor 2C (Homo sapiens, UniProt P28335); experiment: Agonist activity at recombinant human 5-HT2C receptor expressed in HEK293E cells assessed as induction of intracellular Ca2+ levels after 90 secs by Fluo-4-dye based FLIPR assay; type: functional, cell-based, HEK293; method in brief: as §1
T2 sequence (P28335 whole entry): T1 sequence (whole entry)

[5] = Metabolic stability in human liver microsomes assessed as parent compound remaining at […] after 10 mins; type: ADME, microsome; details: read-out: Stability
[6] = Metabolic stability in rat liver microsomes assessed as parent compound remaining at […] after 10 mins; type: ADME, microsome; details: read-out: Stability

5-hydroxytryptamine receptor 2A, sequence (P28223 whole entry): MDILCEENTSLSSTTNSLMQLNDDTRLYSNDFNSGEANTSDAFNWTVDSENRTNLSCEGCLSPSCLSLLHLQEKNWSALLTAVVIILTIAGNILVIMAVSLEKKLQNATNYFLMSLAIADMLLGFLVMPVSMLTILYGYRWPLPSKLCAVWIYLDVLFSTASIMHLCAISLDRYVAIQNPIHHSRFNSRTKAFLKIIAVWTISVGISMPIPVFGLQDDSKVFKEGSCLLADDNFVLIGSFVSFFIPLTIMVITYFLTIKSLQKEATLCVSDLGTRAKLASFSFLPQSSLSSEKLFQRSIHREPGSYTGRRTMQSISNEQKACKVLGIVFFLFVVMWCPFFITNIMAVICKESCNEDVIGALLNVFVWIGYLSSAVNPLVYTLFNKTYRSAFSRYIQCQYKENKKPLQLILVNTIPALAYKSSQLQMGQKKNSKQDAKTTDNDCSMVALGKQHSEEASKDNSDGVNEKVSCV
5-hydroxytryptamine receptor 2B, sequence (P41595 whole entry, canonical isoform): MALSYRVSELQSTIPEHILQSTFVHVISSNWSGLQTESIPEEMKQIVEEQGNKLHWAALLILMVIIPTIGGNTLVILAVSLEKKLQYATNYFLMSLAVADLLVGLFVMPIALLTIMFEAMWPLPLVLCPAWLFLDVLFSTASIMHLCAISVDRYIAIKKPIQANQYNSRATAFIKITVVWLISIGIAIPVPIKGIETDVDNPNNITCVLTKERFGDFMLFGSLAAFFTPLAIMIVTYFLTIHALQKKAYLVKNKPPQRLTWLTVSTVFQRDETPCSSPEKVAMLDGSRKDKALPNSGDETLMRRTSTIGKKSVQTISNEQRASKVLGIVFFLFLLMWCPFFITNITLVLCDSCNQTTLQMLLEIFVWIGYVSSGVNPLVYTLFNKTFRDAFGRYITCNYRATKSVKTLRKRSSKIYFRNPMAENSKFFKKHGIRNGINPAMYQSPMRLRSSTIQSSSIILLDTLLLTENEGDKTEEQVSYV

SMILES	EC50 [1]	EC50 [2]	Intrinsic activity [3]	EC50 [4]	remaining at 10 min [5]	remaining at 10 min [6]
Cc1nc(-c2cccc3ccccc23)sc1C(=O)N(C)Cc1cccnc1	> 10 µM	> 10 µM	0.8	0.012 to 0.015 µM	5%	4%
Cn1cc(-c2cccc3ccccc23)nc1C(=O)N1CCC(CO)CC1	> 10 µM	> 10 µM	0.7	1.8 to 3.53 µM	–	–
O=C(c1csc(-c2cccc(Cl)c2Cl)n1)N1CC2CC1CO2 (stereo not given)	> 10 µM	> 10 µM	0.8	0.129 to 0.315 µM	–	–
Cc1cc(-c2cccc3ccccc23)oc1C(=O)N1CCC(CO)CC1	> 10 µM	> 10 µM	0.7	1.03 to 2 µM	–	–
Cc1nn(-c2cccc3ccccc23)nc1C(=O)N1CCC(CO)CC1	> 10 µM	> 10 µM	1	0.334 to 0.385 µM	58%	24%
CCn1nc(-c2cccc3ccccc23)cc1-c1ncccn1	> 5 µM	> 5 µM	0.4	1.7 to 1.9 µM	–	–
O=C(c1cnc(-c2cccc(Cl)c2Cl)s1)N1CCOCC1	> 10 µM	> 10 µM	–	> 10 µM	–	–
Cc1nc(-c2cccc3ccccc23)oc1C(=O)N1CCC(CO)CC1	> 10 µM	> 10 µM	0.9	0.063 to 0.14 µM	33%	24%
Cc1nc(-c2cccc3ccccc23)sc1C(=O)N1CCC(O)CC1	> 10 µM	> 10 µM	0.9	0.047 µM	84%	34%
O=C(c1csc(-c2cccc(Cl)c2Cl)n1)N1CCCCC1	> 10 µM	> 10 µM	0.3	3.1 to 3.7 µM	–	–
Cc1nc(-c2cccc3ccccc23)sc1C(=O)N(C)Cc1ccn(C)n1	> 10 µM	> 10 µM	1	0.013 to 0.019 µM	–	–
Cc1sc(-c2cccc3ccccc23)nc1C(=O)N1CCOCC1	> 10 µM	> 10 µM	0.3	2.78 µM	–	–
CCn1nc(-c2cccc3ccccc23)cc1-c1nccn1C	> 10 µM	> 10 µM	0.8	0.027 to 0.037 µM	5%	–
CCn1nc(-c2cccc3ccccc23)cc1-c1ncnn1C	> 10 µM	> 10 µM	0.7	0.19 to 0.616 µM	4%	–
CCn1nc(-c2ccnc3ccccc23)cc1-c1cccnn1	> 10 µM	> 10 µM	0.6	0.315 to 0.396 µM	–	–
Cc1nc(-c2cccc3ccccc23)sc1C(=O)N(C)C	> 10 µM	> 10 µM	1	0.059 to 0.072 µM	–	–
Cc1cccc(-c2nc(C(=O)N3CCOCC3)cs2)c1C	> 10 µM	> 10 µM	0.7	0.501 to 0.705 µM	–	–
CCn1nc(-c2cccc3ccccc23)cc1-c1cccnn1	> 10 µM	0.884 µM	1.2	0.015 µM	17%	–
O=C(c1csc(-c2ccccc2Cl)n1)N1CCOCC1	> 10 µM	> 10 µM	0.1	4.6 µM	–	–
CCn1nc(-c2cncc3ccccc23)cc1-c1cccnn1	> 10 µM	> 10 µM	0.7	0.53 µM	–	–
O=C(c1cnc(-c2cccc3ccccc23)s1)N1CCOCC1	> 10 µM	> 10 µM	0.6	1.52 to 2.27 µM	–	–
Cc1sc(-c2cccc(Cl)c2Cl)nc1C(=O)N1CCOCC1	> 10 µM	> 10 µM	0.6	1.52 µM	–	–
O=C(c1csc(-c2cccc(Cl)c2Cl)n1)N1CCCOCC1	> 10 µM	> 10 µM	0.5	0.32 to 0.733 µM	–	–
CCn1nc(-c2cccc3ccccc23)cc1-c1ccnn1C	> 10 µM	> 10 µM	0.3	3.46 to 5 µM	–	–
CCn1nc(-c2cccc3ncccc23)cc1-c1cccnn1	> 10 µM	> 10 µM	0.3	4.53 to 4.73 µM	–	–

SMILES	EC50 [1]	EC50 [2]	Intrinsic activity [3]	EC50 [4]	remaining at 10 min [5]	remaining at 10 min [6]
O=C(c1nc(-c2cccc3ccccc23)cs1)N1CCOCC1	> 10 µM	> 10 µM	0.6	0.729 to 1.62 µM	–	–
CCn1nc(-c2cccc3ccccc23)cc1-c1cncn1C	> 10 µM	> 10 µM	0.2	3.85 to 4.39 µM	–	–
Cc1nc(-c2cccc(Cl)c2Cl)sc1C(=O)N1CCOCC1	> 10 µM	> 10 µM	–	> 10 µM	–	–
O=C(c1nnn(-c2cccc3ccccc23)n1)N1CCC(CO)CC1	> 10 µM	> 10 µM	0.3	4.1 to 10 µM	–	–
COCCNC(=O)c1sc(-c2cccc3ccccc23)nc1C	> 10 µM	> 10 µM	–	> 10 µM	–	–
Cc1nc(-c2cccc3ccccc23)sc1C(=O)N1CCNCC1	> 10 µM	> 10 µM	0.4	1.04 µM	–	–
CCn1nc(-c2nccc3ccccc23)cc1-c1cccnn1	> 10 µM	> 10 µM	0.8	0.291 to 0.518 µM	–	–
CCn1nc(-c2cccc3ccccc23)cc1-c1ccccn1	> 5 µM	> 5 µM	0.8	0.576 to 0.613 µM	–	–
Cc1nc(-c2cccc3ccccc23)sc1C(=O)N(CCO)C(C)C	> 10 µM	> 10 µM	–	> 10 µM	28%	7%
Cc1nc(-c2cccc3ccccc23)sc1C(N)=O	> 10 µM	> 10 µM	–	> 10 µM	–	–
Cc1nc(-c2cccc3ccccc23)n(C)c1C(=O)N1CCC(CO)CC1	> 10 µM	> 10 µM	0.4	1.87 µM	–	–
CCn1nc(-c2cccc3ccncc23)cc1-c1cccnn1	> 10 µM	> 10 µM	0.7	0.013 to 0.043 µM	16%	–
CCn1nc(-c2cccc3ccccc23)cc1-c1nnnn1C	> 5 µM	1.8 to 2.5 µM	0.6	0.45 µM	4%	–
O=C(c1csc(-c2ccc(Cl)cc2Cl)n1)N1CCOCC1	> 10 µM	> 10 µM	–	> 10 µM	–	–
O=C(c1csc(-c2cccc(Cl)c2F)n1)N1CCOCC1	> 10 µM	> 10 µM	0.3	1.27 to 2.4 µM	–	–
CCn1nc(-c2cccc3cnccc23)cc1-c1cccnn1	> 5 µM	> 5 µM	0.7	1.6 µM	–	–
O=C(c1csc(-c2cccc(F)c2Cl)n1)N1CCOCC1	> 10 µM	> 10 µM	–	> 10 µM	–	–
O=C(c1nc(-c2cccc(Cl)c2Cl)cs1)N1CCOCC1	> 10 µM	> 10 µM	0.8	0.018 to 0.038 µM	–	–
CCn1nc(-c2cccc3ccncc23)cc1-c1ccc(N)nn1	> 5 µM	> 10 µM	1.1	0.007 µM	–	–
O=C(c1csc(-c2cccc3ccccc23)n1)N1CCOCC1	> 10 µM	> 10 µM	0.6	0.766 to 1.17 µM	–	–
O=C(c1csc(-c2cccnc2)n1)N1CCOCC1	> 10 µM	> 10 µM	–	> 10 µM	–	–
O=C(c1csc(-c2cccc(Cl)c2Cl)n1)N1CCC(O)CC1	> 10 µM	> 10 µM	0.7	0.679 to 0.84 µM	–	–
Cn1nc(-c2cccc3ccccc23)cc1-c1cccnn1	> 10 µM	> 5 µM	1.2	0.025 to 0.04 µM	12%	–
Cn1ccnc1-c1cc(-c2cccc3ccccc23)nn1C	> 10 µM	0.093 to 0.126 µM	0.9	0.058 to 0.088 µM	15%	–
